What was measured:
[1] = target: T1, Polyunsaturated fatty acid lipoxygenase ALOX12 (Homo sapiens, UniProt P18054); experiment: Inhibition of human 12-hLO
T1 sequence (P18054 whole entry): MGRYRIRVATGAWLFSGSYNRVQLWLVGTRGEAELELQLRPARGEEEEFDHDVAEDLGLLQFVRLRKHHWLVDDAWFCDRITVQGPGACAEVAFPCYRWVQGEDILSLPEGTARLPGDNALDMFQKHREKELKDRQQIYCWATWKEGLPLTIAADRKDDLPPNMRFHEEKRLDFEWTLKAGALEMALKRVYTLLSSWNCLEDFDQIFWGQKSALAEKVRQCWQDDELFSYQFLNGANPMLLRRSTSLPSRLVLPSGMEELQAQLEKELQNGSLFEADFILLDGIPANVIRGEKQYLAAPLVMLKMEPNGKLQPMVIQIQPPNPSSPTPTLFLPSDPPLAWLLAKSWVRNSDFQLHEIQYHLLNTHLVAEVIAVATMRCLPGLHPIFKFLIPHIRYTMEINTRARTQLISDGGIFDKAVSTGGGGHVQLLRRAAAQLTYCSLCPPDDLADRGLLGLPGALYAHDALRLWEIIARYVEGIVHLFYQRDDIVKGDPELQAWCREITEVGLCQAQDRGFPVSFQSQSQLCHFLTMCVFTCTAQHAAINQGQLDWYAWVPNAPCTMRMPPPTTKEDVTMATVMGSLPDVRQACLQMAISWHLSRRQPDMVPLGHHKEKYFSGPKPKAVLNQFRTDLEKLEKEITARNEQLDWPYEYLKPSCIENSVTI
Method in brief: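 Rate from conjugated diene formation at 234 nm, room temperature (23 °C), stirred 2 mL reactions. 12-hLO (N-terminal His6-tagged, ~40 nM) with arachidonic acid in 25 mM Hepes pH 8, 0.01% Triton X-100. 15-hLO-1 (His6-tagged, ~40 nM) with linoleic acid, 15-hLO-2 (1 µM, SF9-expressed) with arachidonic acid, both in 25 mM Hepes pH 7.5, 0.01% Triton X-100. Rates at various inhibitor concentrations fit to saturation curve for IC50.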

[2] = target: T2, Polyunsaturated fatty acid lipoxygenase ALOX15 (Homo sapiens, UniProt P16050); experiment: Inhibition of human 15-hLO1
T2 sequence (P16050 whole entry): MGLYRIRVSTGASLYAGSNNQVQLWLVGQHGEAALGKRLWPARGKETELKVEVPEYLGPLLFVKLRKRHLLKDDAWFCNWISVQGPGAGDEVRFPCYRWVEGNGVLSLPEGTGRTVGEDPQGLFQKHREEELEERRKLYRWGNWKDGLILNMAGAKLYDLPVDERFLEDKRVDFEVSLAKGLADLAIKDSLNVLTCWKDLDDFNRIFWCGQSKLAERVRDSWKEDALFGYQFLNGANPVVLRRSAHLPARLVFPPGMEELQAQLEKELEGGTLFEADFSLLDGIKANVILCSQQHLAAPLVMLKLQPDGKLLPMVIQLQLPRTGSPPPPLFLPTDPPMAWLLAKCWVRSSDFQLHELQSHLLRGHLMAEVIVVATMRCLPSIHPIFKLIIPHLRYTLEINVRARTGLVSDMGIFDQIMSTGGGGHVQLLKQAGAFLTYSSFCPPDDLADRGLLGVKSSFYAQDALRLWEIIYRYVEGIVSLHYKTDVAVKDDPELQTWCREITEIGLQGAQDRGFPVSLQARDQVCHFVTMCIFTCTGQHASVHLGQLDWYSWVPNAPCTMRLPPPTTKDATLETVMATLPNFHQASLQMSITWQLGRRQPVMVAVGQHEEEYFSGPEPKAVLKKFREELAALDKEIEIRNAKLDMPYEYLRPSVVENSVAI

[3] = species on record: Homo sapiens; experiment: Selectivity for 12-hLO over 15-hLO1
Method in brief: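 Ratio of IC50 for 15-hLO-1 over IC50 for 12-hLO. Both come from the 234 nm conjugated-diene rate assay: 12-hLO with arachidonic acid at pH 8, 15-hLO-1 with linoleic acid at pH 7.5, 0.01% Triton X-100, 23 °C. IC50 taken from saturation-curve fits.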

[4] = target: T3, Polyunsaturated fatty acid lipoxygenase ALOX12 (Homo sapiens) (UniProt P18054); experiment: Inhibition of human 12-hLO at 40 uM by HTP assay
T3 sequence (whole entry): T1 sequence (P18054 whole entry)
Method in brief: (§1)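 384-well xylenol orange endpoint assay. 30 µM substrate (arachidonic acid for 12-hLO in 25 mM Hepes pH 8.0; linoleic acid for 15-hLO-1 in 25 mM HEPES pH 7.5), 0.1% Triton X-100. Inhibitor at 40 µM final from DMSO. Reactions started with ~40 nM enzyme and stopped at ~35% completion with 100 µM xylenol orange and 150 µM ferrous ammonium sulfate in 25 mM H2SO4. Read at 560 nm after 30 min dark shaking. Triplicate, normalised to no-enzyme and DMSO controls.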

[5] = target: T3, Polyunsaturated fatty acid lipoxygenase ALOX12 (Homo sapiens); experiment: Inhibition of human 12-hLO at 10 uM by MI assay
Method in brief: (§2)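 One-point manual continuous assay at 23 °C, stirred, following conjugated diene at 234 nm. 12-hLO (~40 nM, His6-tagged) with arachidonic acid in 25 mM Hepes pH 8, 0.01% Triton X-100. 15-hLO-1 (~40 nM) with linoleic acid in 25 mM Hepes pH 7.5, 0.01% Triton X-100. 10 µM inhibitor.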

[6] = target: T4, Polyunsaturated fatty acid lipoxygenase ALOX15 (Homo sapiens) (UniProt P16050); experiment: Inhibition of human 15-hLO1 at 40 uM by HTP assay; method in brief: as §1
T4 sequence (whole entry): T2 sequence (P16050 whole entry)

[7] = target: T4, Polyunsaturated fatty acid lipoxygenase ALOX15 (Homo sapiens); experiment: Inhibition of human 15-hLO1 at 10 uM by MI assay; method in brief: as §2

| Structure (SMILES) | IC50 [1] [µM] | inhibition [4] [%] | inhibition [5] [%] | inhibition [6] [%] | inhibition [7] [%] | Ki [1] [µM] | Ki [2] [µM] | Ratio Ki [3] |
| --- | --- | --- | --- | --- | --- | --- | --- | --- |
| C[C@H](c1nccs1)N(C)C(=O)[C@H](C[C@H](C)C(Cl)(Cl)Cl)NC(=O)C[C@H](C)C(Cl)(Cl)Cl [NEODYSIDENIN] | > 100 |  |  |  |  | 17 |  |  |
| C[C@H](NC(=O)[C@H](C[C@H](C)C(Cl)(Cl)Cl)N(C)C(=O)C[C@H](C)C(Cl)(Cl)Cl)c1nccs1 [DYSIDENIN] |  |  |  |  |  | 9 | 8 | 1 |
| Oc1c(Cl)cc(C(c2cc(Cl)c(O)c(Cl)c2)C(c2cc(Cl)c(O)c(Cl)c2)c2cc(Cl)c(O)c(Cl)c2)cc1Cl | 0.21 | 70 | 100 | 37 | 36 |  |  |  |
| COc1c(O)cc2oc3cc(O)c(CC=C(C)C)c(O)c3c(=O)c2c1CC=C(C)C [MANGOSTIN] | 0.58 | 47 | 100 | 12 | 36 |  |  |  |

Continued, in another order:

| IC50 [1] [µM] | inhibition [4] [%] | inhibition [5] [%] | inhibition [6] [%] | inhibition [7] [%] | Structure (SMILES) | Ki [1] [µM] | Ki [2] [µM] | Ratio Ki [3] |
| --- | --- | --- | --- | --- | --- | --- | --- | --- |
| 0.15 | 46 | 88 | 0 | 0 | O=C(O)c1cc(C(=O)C(=O)c2cc(C(=O)O)c(O)c3ccccc23)c2ccccc2c1O |  |  |  |
|  | 71 | 0 | 39 | 0 | Oc1cccc2ccc(SSc3ccc4cccc(O)c4n3)nc12 |  |  |  |

Source: ChEMBL document CHEMBL1137481, “Discovery of platelet-type 12-human lipoxygenase selective inhibitors by high-throughput screening of structurally diverse libraries” (Bioorg Med Chem, 2007)
